Publication PMC11718171 (Biophysics and Physicobiology, 2024)
Ends that are not written are not given here.

Legend:
Lg-CD86 = assay: Orthogonality of labeling, Lg-CD86-expressing cells; format: cell-based, human; details: 10 nM each, simultaneous labeling, HEK293
Procedure, shortened: (§1)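 HEK293A cells in DMEM with 5% FBS, seeded on coverslips and same-day transfected (Lipofectamine 3000, 1 µg total plasmid made up with pCAGGS) with LgBiT-, SNAP- or HaloTag-fused CD86 (1-277). Co-labeled with SF650-FiBiT, SNAP-cell TMR-star and Halo-JF549 in phenol red-free complete DMEM, 15 min, 37°C. Washed thrice, imaged in 0.01% BSA-HBSS. Bright spots counted against coverslip background.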

SNAP-CD86 = assay: Orthogonality of labeling, SNAP-CD86-expressing cells; format: cell-based, human; details: 10 nM each, simultaneous labeling, HEK293
Procedure, shortened: as §1

LgBiT = details: in vitro, grating-coupled interferometry; ref [27]; cited from earlier work
[1] = Non-specific binding on coverslips; details: 10 nM, washed three times with complete phenol red-free DMEM, then BSA-HBSS
Procedure, shortened: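 No cells: fluorescent HiBiT or FiBiT peptide diluted in phenol red-free DMEM with 5% FBS, penicillin, streptomycin and glutamine. Added to a dish containing a glass coverslip and held 15 min at 37°C. Washed three times, mounted in a chamber in HBSS with 0.01% BSA, then imaged at single-molecule level for adsorbed bright spots.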

CN(C)c1ccc2c(-c3cc(C(=O)NCc4ccc(COc5nc(N)nc6nc[nH]c56)cc4)ccc3C(=O)[O-])c3ccc(=[N+](C)C)cc-3oc2c1 [SNAP-TMR]
staining of Lg-CD86-expressing cells (Lg-CD86): not by SNAP-TMR nor Halo-JF549 | labeling of SNAP-CD86-expressing cells (SNAP-CD86): labeled by SNAP-TMR ligand

HiBiT: HiBiT peptide (~1.3 kDa), NanoLuc fragment (VSGWRLFKKIS; also: TMR label, site not given here)
on-time of LgBiT-HiBiT interaction (LgBiT): ~ 12 min

TMR-DYKDDDDKGDGSVSGWRLFKKIS [TMR-FiBiT]
non-specific binding to coverslips [1]: greatly reduced the non-specific binding
